Source: ChEMBL document CHEMBL2069258, “Novel phosphoramidate prodrugs of N-acetyl-(D)-glucosamine with antidegenerative activity on bovine and human cartilage explants” (J Med Chem, 2012)

Assays:
[1] = Antidegenerative activity against human cartilage explant assessed as inhibition of IL1-induced of GAG release at 10 uM for 1 day before IL-1 treatment measured after 6 days by colorimetric analysis relative to control; format: functional; conditions: Cartilage tissue
Procedure, shortened: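 Human cartilage explants, equilibrated 24 h, then cultured one day in DMEM + hydrolyzed lactalbumin + 50 μg/mL vitamin C + penicillin/streptomycin + ITS with compound. 10 ng IL-1 then added and culture continued six days, medium replaced every two days. Medium GAG measured by Blyscan colorimetric assay. Percent reduction = (mean control − mean sample release)/control × 100, against a 0.25% DMSO + IL-1 control.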

[2] = Cytotoxicity against human articular chondrocytes assessed as metabolic activity at 10 uM by WST-1 assay; conditions: read-out: Activity
Cartilage tissue [3] = assay: Antidegenerative activity against bovine cartilage explant assessed as inhibition of IL1-induced of GAG release at 0.1 mM for 1 day before IL-1 treatment measured after 6 days by colorimetric analysis relative to control; format: functional; conditions: Bos taurus
Procedure, shortened: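 Articular cartilage explants from different cows, equilibrated 24 h, then cultured one day in DMEM + hydrolyzed lactalbumin + 50 μg/mL vitamin C + penicillin/streptomycin + ITS with or without compound (0.1 mM). GAG release then induced with 10 ng IL-1 and continued six days, medium changed every two days. Medium GAG measured by Blyscan colorimetric assay. GAG fold-increase versus minus-IL-1 control. Percent reduction relative to IL-1-only fold. Triplicates per experiment, mean of n experiments.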

[4] = Cytotoxicity against bovine articular chondrocytes assessed as cell viability at 0.1 mM by MTT assay relative to control; parameters: species or system Bos taurus; conditions: cattle, read-out: Activity
Procedure, shortened: (§1)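 Chondrocyte monolayers tested in parallel with the explant work. Viability measured by MTT and expressed as percent of untreated cells (no compound = 100%). Mean and SE over n experiments, each in triplicate.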

[5] = Cytotoxicity against bovine articular chondrocytes assessed as cell viability at 10 mM by MTT assay relative to control; parameters: species or system Bos taurus; conditions: cattle, read-out: Activity; procedure, shortened: as §1
Cartilage tissue [6] = assay: Antidegenerative activity against bovine cartilage explant assessed as inhibition of IL1-induced of GAG release at 10 mM for 1 day before IL-1 treatment measured after 6 days by colorimetric analysis relative to control; format: functional; conditions: Bos taurus
Procedure, shortened: (§2)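 Articular cartilage explants from different cows, equilibrated 24 h, then cultured 1 day in DMEM with hydrolyzed lactalbumin, 50 μg/mL vitamin C, penicillin/streptomycin and ITS, with or without compound. IL-1 10 ng added; medium changed every two days; harvested 6 days later. GAG in medium by Blyscan colorimetric assay. Fold increase over minus-IL-1 control used to derive % reduction versus IL-1-only fold. Triplicate per experiment; mean and SE over n cows.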

Cartilage tissue [7] = assay: Antidegenerative activity against bovine cartilage explant assessed as inhibition of IL1-induced of GAG release at 1 mM for 1 day before IL-1 treatment measured after 6 days by colorimetric analysis relative to control; format: functional; conditions: Bos taurus; procedure, shortened: as §2
[8] = Cytotoxicity against bovine articular chondrocytes assessed as cell viability at 1 mM by MTT assay relative to control; parameters: species or system Bos taurus; conditions: cattle, read-out: Activity
Procedure, shortened: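 Chondrocyte monolayer cultures exposed to compound in parallel with the explant experiments. Viability read by MTT, as percent of untreated control cells (100%). Mean of n experiments from different cows, each run in triplicate.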

[9] = Cytotoxicity against human articular chondrocytes assessed as metabolic activity at 250 uM by WST-1 assay; conditions: read-out: Activity
Procedure, shortened: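 Metabolic activity measured by WST-1 in parallel with the human explant assay and reported as a percentage.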

[10] = Antidegenerative activity against human cartilage explant assessed as inhibition of IL1-induced of GAG release at 250 uM for 1 day before IL-1 treatment measured after 6 days by colorimetric analysis relative to control; format: functional; conditions: Cartilage tissue
Procedure, shortened: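 Human explants: 24 h equilibration, 1 day preincubation with compound in DMEM/lactalbumin/vitamin C/ITS medium, then IL-1 10 ng for 6 days with medium renewed every two days. Compounds dissolved in DMSO, with a 0.25% DMSO control. GAG released measured colorimetrically (Blyscan). % reduction = (mean control release − mean sample release)/control release × 100.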

Serum = assay: Stability of compound in human serum assessed as hydrolysis after 17 hrs by NMR analysis; format: ADME, cell-free
Procedure, shortened: (§3)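 Prodrug disappearance followed by NMR in guinea pig or human serum at 37 °C, pH 7.0. Half-life taken from the apparent first-order rate constant, by linear regression of pseudo-first-order plots of prodrug concentration versus time.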

[11] = Stability of compound in guinea pig serum assessed as hydrolysis after 17 hrs by NMR analysis; format: ADME, cell-free, Cavia porcellus; procedure, shortened: as §3

## CCOC(=O)[C@@H]1CCCN1P(=O)(Oc1ccc(OC)cc1)O[C@H]1[C@H](O)[C@@H](NC(C)=O)[C@H](O)O[C@@H]1CO (stereo partly specified)
[1]
  inhibition at 10 µM: 17.4%
[2]
  viability at 10 µM: 107%

## COc1ccc(OP(=O)(N[C@H](C(=O)OCc2ccccc2)C(C)C)O[C@H]2[C@H](O)[C@@H](CO)O[C@H](OC)[C@@H]2NC(C)=O)cc1 (stereo partly specified)
Cartilage tissue [3]
  inhibition at 100 µM: 9.4%
[4]
  viability at 100 µM: 99%

## CCCCOC(=O)[C@@H]1CCCN1P(=O)(Oc1ccc(OC)cc1)O[C@H]1[C@H](O)[C@@H](CO)O[C@H](O)[C@@H]1NC(C)=O (stereo partly specified)
[1]
  inhibition at 10 µM: 30.4%
[2]
  viability at 10 µM: 87.1%

## CCOC(=O)[C@@H](NP(=O)(Oc1ccc(OC)cc1)O[C@H]1[C@H](O)[C@@H](CO)O[C@H](OC)[C@@H]1NC(C)=O)C(C)C (stereo partly specified)
Cartilage tissue [3]
  inhibition at 100 µM: -52.5%
[4]
  viability at 100 µM: 85%

## CC(=O)N[C@@H]1[C@@H](O)[C@H](O)[C@@H](CO)O[C@H]1O [N-ACETYLGLUCOSAMINE]
[5]
  viability at 10000 µM: 61%
Cartilage tissue [3]
  inhibition at 100 µM: 5.4%
Cartilage tissue [6]
  inhibition at 10000 µM: 9.3%
Cartilage tissue [7]
  inhibition at 1000 µM: -1%
[4]
  viability at 100 µM: 107%
[8]
  viability at 1000 µM: 70%

## COc1ccc(OP(=O)(O[C@H]2[C@H](O)[C@@H](CO)O[C@H](O)[C@@H]2NC(C)=O)N2CCC[C@H]2C(=O)OC2CCCCC2)cc1 (stereo partly specified)
Cartilage tissue [3]
  inhibition at 100 µM: -9.6%

## CCOC(=O)[C@@H]1CCCN1P(=O)(Oc1ccc(OC)cc1)O[C@H]1[C@H](O)[C@@H](CO)O[C@H](OC)[C@@H]1NC(C)=O (stereo partly specified)
Cartilage tissue [3]
  inhibition at 100 µM: -53.7%
[4]
  viability at 100 µM: 62%

## CCOC(=O)[C@@H]1CCCN1P(=O)(Oc1ccc(OC)cc1)O[C@H]1[C@H](O)[C@@H](CO)O[C@H](O)[C@@H]1NC(C)=O (stereo partly specified)
[1]
  inhibition at 10 µM: 38%
[2]
  viability at 10 µM: 66.4%

## COc1ccc(OP(=O)(N[C@@H](C)C(=O)OCc2ccccc2)O[C@H]2[C@H](O)[C@@H](CO)O[C@H](OC)[C@@H]2NC(C)=O)cc1 (stereo partly specified)
Cartilage tissue [3]
  inhibition at 100 µM: -19%
[4]
  viability at 100 µM: 78%

## CCOC(=O)CN(C)P(=O)(Oc1ccc(OC)cc1)O[C@H]1[C@H](O)[C@@H](CO)O[C@H](O)[C@@H]1NC(C)=O (stereo partly specified)
Cartilage tissue [3]
  inhibition at 100 µM: -24.9%
[4]
  viability at 100 µM: 32%
[8]
  viability at 1000 µM: 80%

## N[C@H]1C(O)O[C@H](CO)[C@@H](O)[C@@H]1O (stereo partly specified) [GLUCOSAMINE]
[9]
  viability at 250 µM: 85.3%
[5]
  viability at 10000 µM: 56%
Cartilage tissue [3]
  inhibition at 100 µM: 0.8%
[1]
  inhibition at 10 µM: 10.3%
[2]
  viability at 10 µM: 107%
Cartilage tissue [6]
  inhibition at 10000 µM: 19%
Cartilage tissue [7]
  inhibition at 1000 µM: 3.4%
[4]
  viability at 100 µM: 106%
[8]
  viability at 1000 µM: 88%
[10]
  inhibition at 250 µM: 14.1%

## COc1ccc(OP(=O)(O[C@H]2[C@H](O)[C@@H](CO)O[C@H](O)[C@@H]2NC(C)=O)N2CCC[C@H]2C(=O)OCc2ccccc2)cc1 (stereo partly specified)
[1]
  inhibition at 10 µM: 28.8%
[2]
  viability at 10 µM: 115%

## COc1ccc(OP(=O)(O[C@H]2[C@H](O)[C@@H](CO)O[C@H](O)[C@@H]2NC(C)=O)N2CCC[C@H]2C(=O)OC(C)C)cc1 (stereo partly specified)
Cartilage tissue [3]
  inhibition at 100 µM: 17.5%
[1]
  inhibition at 10 µM: 24.4%
[2]
  viability at 10 µM: 79.4%
[4]
  viability at 100 µM: 90%

## CCOC(=O)CN(C)P(=O)(Oc1ccc(OC)cc1)O[C@H]1[C@H](O)[C@@H](CO)O[C@H](OC)[C@@H]1NC(C)=O (stereo partly specified)
Cartilage tissue [3]
  inhibition at 100 µM: -23.2%
[4]
  viability at 100 µM: 100%

## COc1ccc(OP(=O)(O[C@H]2[C@H](O)[C@@H](CO)O[C@H](O)[C@@H]2NC(C)=O)N2CCC[C@H]2C(=O)OC(C)(C)C)cc1 (stereo partly specified)
Cartilage tissue [3]
  inhibition at 100 µM: -8%
Serum
  Stability: Stable
[4]
  viability at 100 µM: 91%
[8]
  viability at 1000 µM: 5%
[11]
  Stability: Stable

## CCC[C@H](NP(=O)(Oc1ccc(OC)cc1)O[C@H]1[C@H](O)[C@@H](CO)O[C@H](O)[C@@H]1NC(C)=O)C(=O)OCC (stereo partly specified)
Cartilage tissue [3]
  inhibition at 100 µM: 11.8%
[4]
  viability at 100 µM: 93%

## CCC(C)OC(=O)[C@@H]1CCCN1P(=O)(Oc1ccc(OC)cc1)O[C@H]1[C@H](O)[C@@H](CO)O[C@H](O)[C@@H]1NC(C)=O (stereo partly specified)
Cartilage tissue [3]
  inhibition at 100 µM: -4.4%
[1]
  inhibition at 10 µM: 27.1%
[2]
  viability at 10 µM: 53.9%
[4]
  viability at 100 µM: 96%
[8]
  viability at 1000 µM: 7%

## COC(=O)[C@@H](NP(=O)(Oc1ccc(OC)cc1)O[C@H]1[C@H](O)[C@@H](CO)O[C@H](O)[C@@H]1NC(C)=O)C(C)C (stereo partly specified)
Cartilage tissue [3]
  inhibition at 100 µM: -4.4%
[4]
  viability at 100 µM: 96%
